This is a sample that favours compounds with a hit; in the whole collection about 1.6% have one here.
PLCb3 inh = PLC-beta3 (human) inhibition, primary screen. 370,000 compounds, 0.18% hits. inhibition, % at 12.2 µM. Q01970. Purified PLC-beta3, fluorogenic substrate, fluorescence; in the data active = inhibition above about 11%
procasp7 counter = counter-screen for procaspase-3 activators: activators of human procaspase-7; recombinant procaspase-7, Ac-DEVD-pNA absorbance 405 nm; D23A/D198A/D206A triple mutant, cannot self-cleave; scale: DMSO 0, 5 µM enzyme 100; activation, % at 8.5 µM; 330,000 compounds, 0.093% hits; AID 463210;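 active = percent activation above the screen-wide mean plus 3 SD, cut at about 25% in these data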
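Assay system: Uncleavable procaspase-7 mutant enzyme; Input: 2 µM procaspase-7 mutant as dispensed; Also added: DEVD-pNA substrate; Medium: Zinc-free HEPES pH 7.4 with 300 mM NaCl, 0.01% Triton X-100; Timing: 1 h compound preincubation, 2 h substrate cleavage, 25 °C; Measured by: Epi-absorbance of released pNA at 405 nm, two timepoints.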
PLCg1 inh = blocks human PLC-gamma1 enzyme activity; purified PLC-gamma1, fluorogenic substrate, fluorescence; inhibition, % at 12.2 µM; 370,000 compounds, 0.84% hits
procasp3 activ = activates human procaspase-3. P42574. recombinant procaspase-3 D3A, Ac-DEVD-pNA absorbance 405 nm. activation, % at 8.5 µM. 330,000 compounds, 0.11% hits;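 active = activation above the mean of all tested compounds plus 3 SD, cut at about 21% in these data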
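Technique: 405 nm absorbance of p-nitroaniline, reads at 0 and 120 min; Test system: Procaspase-3 D3A mutant; Incubation: 1 h enzyme-compound preincubation, then 2 h substrate reaction, 25 °C; Repeats: singlicate, each compound tested once; Benchmarks: low control DMSO wells, high control DMSO plus 5 µM PC-3 D3A.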
sPLA2-III inh = Blocks human group III sPLA2 activity; Q9NZ20; QFRET BODIPY PC-A2 liposome hydrolysis, fluorescence; inhibition, % at 12.2 µM; 370,000 compounds, 0.56% hits; AID 743126;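 active = inhibition above mean plus 3 SD of compounds lying within the high and low control bounds, cut at about 19% in these data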
Target sequence (Q9NZ20 whole entry, looked up): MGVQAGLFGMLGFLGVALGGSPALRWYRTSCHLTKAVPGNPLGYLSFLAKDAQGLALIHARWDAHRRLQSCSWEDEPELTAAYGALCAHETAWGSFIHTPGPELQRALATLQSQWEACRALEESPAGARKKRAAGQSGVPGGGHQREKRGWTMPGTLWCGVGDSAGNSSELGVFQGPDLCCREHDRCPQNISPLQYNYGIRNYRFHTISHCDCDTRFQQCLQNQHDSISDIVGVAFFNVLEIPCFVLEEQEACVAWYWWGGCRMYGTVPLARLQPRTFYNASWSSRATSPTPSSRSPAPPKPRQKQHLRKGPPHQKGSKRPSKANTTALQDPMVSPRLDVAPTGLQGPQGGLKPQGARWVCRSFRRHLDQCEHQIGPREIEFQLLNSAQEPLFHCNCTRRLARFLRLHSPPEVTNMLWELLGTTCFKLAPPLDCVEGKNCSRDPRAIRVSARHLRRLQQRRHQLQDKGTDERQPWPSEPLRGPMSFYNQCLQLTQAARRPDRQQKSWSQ
PLCgamma1 ctr = counter-screen for PLC-beta3 inhibitors: inhibitors of human PLC-gamma1 | shares compounds with PLCg1 inh | purified PLC-gamma1, fluorogenic substrate, fluorescence | inhibition, % at 12.3 µM | 3,300 compounds, 3.1% hits | AID 743258
PLCbeta3 conf = confirmation of human PLC-beta3 inhibitors; purified PLC-beta3, fluorogenic substrate fluorescence; shares compounds with PLCg1 inh; inhibition, % at 12.3 µM; 3,300 compounds, 1% hits; AID 743261; in the data active = inhibition above about 11%
Of the large screens only hits and unclear results are named; the others gave an inactive call (follow-up assays come after a bar, where shown). Cut-off read from the data, not from the text of the source, unless noted: active = inhibition above about 9.5%; inactive = the rest.

O=C(c1cccc(S(=O)(=O)N2CCCCC2)c1)N1CCc2ccccc21	PLCg1 inh 15.3 | PLCgamma1 ctr inactive | PLCbeta3 conf inactive
CS(=O)(=O)N1CCN(c2ccccc2[N+](=O)[O-])CC1	PLCg1 inh 15 | PLCgamma1 ctr inactive | PLCbeta3 conf inactive
CCOc1ccc(N(CC(=O)NC2CCCC2)C(=O)CCCC(=O)Nc2ccccn2)cc1	PLCb3 inh 15 | PLCgamma1 ctr inactive | PLCbeta3 conf inactive
CC1(NC(=O)Nc2ccccc2)CCS(=O)(=O)C1 (stereo unspecified)	none
Clc1ccccc1OCCN1CCC(Cc2ccccc2)CC1	PLCb3 inh 18.3, PLCg1 inh 20.3 | PLCgamma1 ctr inactive | PLCbeta3 conf inactive
CN(C)/C=C(/C(=O)c1ccccc1)n1cncn1	none
CCc1nc2ccc(C(=O)N3CCCC(C(N)=O)C3)cn2c1N(CCC(C)C)CCN(C)C (stereo unspecified)	none (no result: procasp7 counter, procasp3 activ)
Cc1nc(SCC(O)CCl)c([N+](=O)[O-])[nH]1 (stereo unspecified)	PLCb3 inh 13, PLCg1 inh 11 | PLCgamma1 ctr inactive | PLCbeta3 conf inactive
CC(C)(C)c1ccc(OCCCC(=O)Nc2nnc(C3CC3)s2)cc1	none (no result: procasp7 counter, procasp3 activ)
COC(=O)[C@]12C[C@H](CC(=O)N3CCOCC3)C(=O)N(Cc3ccccc3)C1=C[C@H](C(C)C)O[C@@H]2C1CC1	none (no result: procasp7 counter, procasp3 activ)
CCOc1ccc(/C=N/Nc2ccc(C(F)(F)F)cc2[N+](=O)[O-])cc1O	none
CCOC(=O)C(NC(=O)c1ccc(OC)cc1)(N1CCOCC1)C(F)(F)F (stereo unspecified)	none
Cc1ccc(S(=O)(=O)N2C3CCCCC3O[C@H]2CC(=O)c2ccc(F)cc2)cc1 (stereo partly specified)	PLCg1 inh 11 (no result: procasp7 counter, procasp3 activ) | PLCgamma1 ctr inactive | PLCbeta3 conf inactive
COc1cccc(S(=O)(=O)N(C)C[C@@H]2OCc3cnnn3CCCC(=O)N([C@H](C)CO)C[C@@H]2C)c1	none (no result: procasp7 counter, procasp3 activ)
CCn1c(=S)sc2c(=O)n(CC(=O)Nc3cccc(Cl)c3)c(C)nc21	PLCg1 inh 10 | PLCgamma1 ctr inactive | PLCbeta3 conf 11
Fc1ccc(-c2nnc(SCc3cccnc3)o2)cc1	none
CCc1cc(C(=O)NNC(=O)CCl)sc1C	PLCg1 inh 10.6 | PLCgamma1 ctr inactive | PLCbeta3 conf inactive
O=S(=O)(Cc1ccc(Cl)cc1)NCC1CCCO1 (stereo unspecified)	none
C=CCSC1=N/C(=C\c2ccc3c(c2)OCO3)C(=O)S1	none
Cc1ccc(C)c(-n2cc(CN3CCCN(C=O)CC3)c(-c3ccccc3)n2)c1	none
COc1ccc(CCN(C)C2CCCN(C(=O)CCSC)C2)cc1OC (stereo unspecified)	none
CC(Sc1nnc(CN2CCCC2)n1Cc1ccccc1)C(=O)Nc1ccccc1 (stereo unspecified)	none
O=C(CCc1ccccc1)N[C@H]1[C@@H](OC(=O)c2cnccn2)CCC[C@@]12C(=O)N(Cc1ccccc1)c1ccccc12	PLCg1 inh 12 (no result: procasp7 counter, procasp3 activ) | PLCgamma1 ctr 14 | PLCbeta3 conf inactive
COc1ccccc1CN1C(=O)C(Cc2ccccc2)ON=C1c1ncccc1C (stereo unspecified)	none (no result: procasp7 counter, procasp3 activ)
COC(=O)c1cc(-c2ccc(C)cc2)n[nH]1	PLCg1 inh 10 | PLCgamma1 ctr inactive | PLCbeta3 conf inactive
Nc1nccc2c1ncn2C1OC(CO)C(O)C1O (stereo unspecified)	PLCb3 inh 12.4, PLCg1 inh 12.4 (no result: procasp7 counter, procasp3 activ) | PLCgamma1 ctr inactive | PLCbeta3 conf inactive
Cc1ccc(NC(=O)CSc2n[nH]c(-c3ccco3)n2)c(C)c1	PLCg1 inh 10 | PLCgamma1 ctr inactive | PLCbeta3 conf inactive
CCN(CC)S(=O)(=O)c1ccc(C(=O)OCn2nnc3ccccc3c2=O)cc1	PLCb3 inh 16.9 | PLCgamma1 ctr inactive | PLCbeta3 conf inactive
C=CCC[C@@H](Cc1ccc(F)cc1)C(=O)OC[C@@H](NC(=O)[C@@H](CC=C)CC(=O)N(CCO)Cc1ccccc1)c1ccccc1	PLCg1 inh 14 | PLCgamma1 ctr inactive | PLCbeta3 conf inactive
Cc1ccc(S(=O)(=O)N2Cc3ccccc3CC2C(=O)Nn2cnnc2)cc1 (stereo unspecified)	none
S=c1[nH]nc(COc2ccc(Cl)cc2)n1-c1ccc(Cl)cc1	none
COc1cccc(C(=O)NNC(=O)CCN2CCN(c3ccccc3)CC2)c1	PLCb3 inh 12.8 | PLCgamma1 ctr inactive | PLCbeta3 conf inactive
CC1=CCn2c(=O)c3ccccc3c(=O)n2C1	PLCg1 inh 11 | PLCgamma1 ctr inactive | PLCbeta3 conf inactive
COc1ccc(-c2cc(C(F)(F)F)nc(N3CCCCCC3)n2)cc1	none
COc1cc(NC(=O)Cn2cnc3c(nc4n3CCCCC4)c2=O)cc(OC)c1OC	none
CCCOc1ccc(C2C(=O)N(C3CCCCC3)CC(=O)N2C2CC2)cc1OC (stereo unspecified)	PLCg1 inh 13 | PLCgamma1 ctr inactive | PLCbeta3 conf inactive
CCNCc1cc(OCC)c(OCC(=O)NCCc2ccccc2)cc1Cl	PLCg1 inh 11.9 | PLCgamma1 ctr inactive | PLCbeta3 conf inactive
Cc1cnc(C(=O)OCC(=O)Nc2ccc(Cl)cc2)cn1	PLCg1 inh 12 | PLCgamma1 ctr inactive | PLCbeta3 conf inactive
CC(C)NC(=O)OC1CC2CC1[C@H]1CCCCN1C2=O (stereo partly specified)	none (no result: procasp7 counter, procasp3 activ)
CC(C)NC(=O)c1cc(C2CCCCN2S(=O)(=O)c2ccc(F)cc2F)on1 (stereo unspecified)	none (no result: procasp7 counter, procasp3 activ)
CCOC(=O)C1(C)CCN1C(=O)c1ccc(C)cc1 (stereo unspecified)	PLCb3 inh 16.2, PLCg1 inh 9.8 (no result: procasp7 counter, procasp3 activ) | PLCgamma1 ctr inactive | PLCbeta3 conf inactive
COc1ccc2cc(CCNC(=O)c3cccc([N+](=O)[O-])c3)c(=O)[nH]c2c1	none
O=C(Cn1cncn1)N/N=C/c1cccnc1	none
Cc1ccc(N(CC(=O)NCc2cccnc2)S(C)(=O)=O)cc1C	PLCg1 inh 12 | PLCgamma1 ctr inactive | PLCbeta3 conf inactive
COC(=O)c1cccc(NC(=O)Nc2ccc(Cl)cc2Cl)c1	PLCg1 inh 9.9 | PLCgamma1 ctr inactive | PLCbeta3 conf inactive
CC(=O)NC(Cc1ccc(F)cc1)C(=O)NC1CCN(C(=O)Nc2cccc(C)c2)CC1 (stereo unspecified)	PLCg1 inh 10 | PLCgamma1 ctr inactive | PLCbeta3 conf inactive

Bioassay records (PubChem)
